Results taken from ChEMBL document CHEMBL1133178, “Synthesis and evaluation of "AZT-HEPT", "AZT-pyridinone", and "ddC-HEPT" conjugates as inhibitors of HIV reverse transcriptase” (J Med Chem, 2000).

Columns and labels:
[1] = molecular target: Human immunodeficiency virus type 1 reverse transcriptase (Human immunodeficiency virus 1) (UniProt Q72547); experiment: Cytotoxic concentration which reduces the cell viability of HIV-1 LAI infected T4 lymphoblastoid CEM-SS cells by 50%; assay type: functional, cell-based
[2] = Effective concentration required to achieve 50% inhibition of HIV-2 D194 multiplication in PBM (peripheral blood mononuclear) cells; assay type: functional, Homo sapiens
[3] = test system: MT4; experiment: Effective concentration. required to achieve 50% inhibition of HIV-1 IIIB multiplication in hT4 lymphoblastoid MT-4 cells using MTT assay; assay type: functional, cell-based; settings: Homo sapiens
Method in brief: (§1)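 MT-4 cells infected with 50 TCID50 of HIV-1 IIIB; 30 min adsorption, free virus washed off, then cultured with a range of compound concentrations for 5 days. Protection from virus-induced cytopathogenicity was read by MTT reduction (OD 540 nm). EC50 taken from a median-effect plot of dose-effect data; means of duplicate experiments.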

[4] = (§2) Cytotoxic concentration which reduces the cell viability of HIV-1 IIIB infected PBM (peripheral blood mononuclear) cells; assay type: functional; settings: Homo sapiens
[5] = Effective concentration required to achieve 50% inhibition of HIV-1 IIIB multiplication in PBM (peripheral blood mononuclear) cells; assay type: functional, Homo sapiens
[6] = test system: MT4; experiment: Cytotoxic concentration which reduces the cell viability of HIV-1 IIIB infected T4 lymphoblastoid MT-4 cells by 50%; assay type: functional; settings: Homo sapiens
Method in brief: (§3)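 Cytotoxicity was run in parallel, in the same experiment, on uninfected, compound-treated MT-4 or CEM-SS cells cultured 5 days. Viability was measured by MTT reduction to formazan (OD 540 nm). CC50 is the concentration reducing viability by 50%, calculated by median-effect analysis; means of duplicates.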

[7] = test system: MT4; experiment: Effective concentration required to achieve 50% inhibition of HIV-1 IIIB multiplication in hT4 lymphoblastoid MT-4 cells using MTT assay; assay type: functional, cell-based; settings: Homo sapiens; method in brief: as §1
[8] = test system: CEM-SS; experiment: Effective concentration required to achieve 50% inhibition of HIV-1 181C (nevirapine-resistant HIV-1) multiplication in CEM-SS cells.; assay type: functional, cell-based; settings: Homo sapiens
Method in brief: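 CEM-SS cells infected with 100 TCID50 of nevirapine-resistant HIV-1, 30 min adsorption, then washed to remove free virus. Cultured with a range of compound concentrations for 5 days. Virus production read as reverse transcriptase activity of virions released into culture supernatants. EC50 taken from a computer-generated median effect plot of dose-effect data; means of duplicate experiments.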

[9] = test system: MT4; experiment: as §2; assay type: functional, cell-based; settings: Homo sapiens
[10] = concentration of compound which reduces the cell viability by 50% against PBM (peripheral blood mononuclear) cells infected with HIV-1 IIIB cells.; assay type: functional; settings: Homo sapiens
[11] = test system: MT4; experiment: Cytotoxic conc. which reduces the cell viability of […] T4 lymphoblastoid MT-4 cells by 50%; assay type: functional; settings: Homo sapiens; method in brief: as §3
[12] = molecular target: Human immunodeficiency virus type 1 reverse transcriptase (Human immunodeficiency virus 1) (UniProt Q72547); experiment: Cytotoxic conc. which reduces the cell viability of HIV-1 LAI infected T4 lymphoblastoid CEM-SS cells by 50%; assay type: functional, cell-based
[13] = Effective conc. required to achieve 50% inhibition of HIV-1 IIIB multiplication in PBM (peripheral blood mononuclear) cells; assay type: functional, Homo sapiens
[14] = Effective conc. required to achieve 50% inhibition of HIV-2 D194 multiplication in PBM (peripheral blood mononuclear) cells; assay type: functional, Homo sapiens
[15] = test system: MT4; experiment: Cytotoxic concentration. which reduces the cell viability of […] T4 lymphoblastoid MT-4 cells by 50%; assay type: functional; settings: Homo sapiens; method in brief: as §3
[16] = Effective concentration. required to achieve 50% inhibition of HIV-2 D194 multiplication in PBM (peripheral blood mononuclear) cells; assay type: functional, Homo sapiens

Row | Compound | CC50 [1] [µM] | EC50 [2] [µM] | CC50 [4] [µM] | EC50 [5] [µM] | CC50 [6] [µM] | EC50 [7] [µM] | further results
1 | CCc1c(C)nc(O)c(NC(=O)CCCCCCCCC(=O)O)c1Cc1cc(C)cc(C)c1 | > 10 | – | – | – | – | – | –
2 | CCc1c(C)nc(O)c(NC(=O)CCCC(=O)O)c1Cc1cc(C)cc(C)c1 | 28 | – | – | – | – | – | –
3 | CCc1c(C)nc(O)c(N)c1Cc1cc(C)cc(C)c1 | > 10 | – | – | – | – | – | –
4 | CCc1c(C)nc(O)c(NC(=O)CCCCCCCCCNC(=O)OC(C)(C)C)c1Cc1cc(C)cc(C)c1 | > 10 | – | – | – | – | – | –
5 | [N-]=[N+]=NC1CC(n2cc(CCC(=O)NCCCCN)c(=O)[nH]c2=O)OC1CO (configuration not stated) | > 100 | > 100 | > 100 | > 100 | > 100 | – | EC50 [3]: > 100 µM
6 | CCc1c(Sc2cc(C)cc(C)c2)n(CCCCC(=O)NCCCCNC(=O)CCc2cn(C3CC(N=[N+]=[N-])C(CO)O3)c(=O)[nH]c2=O)c(=O)[nH]c1=O (configuration not stated) | > 55 | > 50 | > 50 | 4.3 | > 10 | > 10 | EC50 [8]: > 50 µM
7 | CCc1c(C)nc(O)c(NC(=O)CNC(=O)CNC(=O)OC(C)(C)C)c1Cc1cc(C)cc(C)c1 | > 100 | – | – | – | – | – | –
8 | CCc1c(Sc2cc(C)cc(C)c2)n(CCCCC(=O)NCCCCCCCCCCNC(=O)CCn2c(=O)c(C)cn(C3CC(N=[N+]=[N-])C(CO)O3)c2=O)c(=O)[nH]c1=O (configuration not stated) | > 25 | > 25 | > 25 | 5.5 | > 10 | > 10 | EC50 [8]: 23 µM
9 | [N-]=[N+]=NC1CC(n2cc(CCC(=O)NCCCCCCCCCCN)c(=O)[nH]c2=O)OC1CO (configuration not stated) | 38 | 68 | 77 | 75 | 60 | > 100 | –
10 | NCCCCCCCCCCCCNc1ccn(C2CCC(CO)O2)c(=O)n1 (configuration not stated) | 48 | 4.7 | 61 | 2.9 | > 100 | 100 | –
11 | CCOC(=O)CCn1c(=O)c(C)cn(C2CC(N=[N+]=[N-])C(CO)O2)c1=O (configuration not stated) | > 100 | 8 | > 100 | 2.1 | > 100 | 4.3 | –
12 | Cc1cn(C2CC(N=[N+]=[N-])C(CO)O2)c(=O)n(CCC(=O)NCCCCCCCCCCN)c1=O (configuration not stated) | 60 | > 100 | 80 | 40 | > 100 | > 100 | –
13 | CCc1c(Sc2cc(C)cc(C)c2)n(CCCCC(=O)NCCCCCCCCCCNC(=O)CCc2cn(C3CC(N=[N+]=[N-])C(CO)O3)c(=O)[nH]c2=O)c(=O)[nH]c1=O (configuration not stated) | > 25 | > 25 | – | 5.1 | 10 | – | EC50 [9]: > 10 µM; CC50 [10]: > 25 µM; EC50 [8]: > 25 µM
14 | Nc1ccn([C@H]2CC[C@@H](CO)O2)c(=O)n1 [ZALCITABINE] | – | – | 10 | – | – | 2.4 | CC50 [11]: > 100 µM; CC50 [12]: 34 µM; EC50 [13]: 0.016 µM; EC50 [14]: 0.07 µM
15 | COC(=O)CCCNC(=O)CCc1cn(C2CC(N=[N+]=[N-])C(CO)O2)c(=O)[nH]c1=O (configuration not stated) | > 100 | > 100 | > 100 | > 100 | 75 | > 100 | –
16 | CCc1c(C)nc(O)c(NC(=O)CCCC(=O)OC)c1Cc1cc(C)cc(C)c1 | > 100 | – | – | – | – | – | –
17 | CCc1c(Sc2cc(C)cc(C)c2)n(CCCCC(=O)NCCCCCCCCCCCCNc2ccn(C3CCC(CO)O3)c(=O)n2)c(=O)[nH]c1=O (configuration not stated) | > 25 | – | > 10 | 0.46 | > 10 | 6.2 | EC50 [8]: 0.53 µM
18 | CCc1c(C)nc(O)c(NC(=O)CNC(=O)CN)c1Cc1cc(C)cc(C)c1 | > 100 | – | – | – | – | – | –
19 | CCc1c(C)nc(O)c(NC(=O)CCCCCCCCCN)c1Cc1cc(C)cc(C)c1 | > 66 | – | – | – | – | – | –
20 | Cc1cn([C@H]2C[C@H](N=[N+]=[N-])[C@@H](CO)O2)c(=O)[nH]c1=O [ZIDOVUDINE] | – | – | 75 | – | – | 0.02 | CC50 [11]: > 100 µM; CC50 [12]: > 100 µM; EC50 [13]: 0.001 µM; EC50 [14]: 0.006 µM
21 | COC(=O)CCc1cn(C2CC(N=[N+]=[N-])C(CO)O2)c(=O)[nH]c1=O (configuration not stated) | > 100 | – | > 100 | > 100 | – | > 100 | CC50 [15]: > 100 µM; EC50 [16]: > 100 µM
22 | CCc1c(C)nc(O)c(NC(=O)CCCCCCCCC(=O)OC)c1Cc1cc(C)cc(C)c1 | > 10 | – | – | – | – | – | –
23 | CCc1c(Sc2cc(C)cc(C)c2)n(CCCCC(=O)OC)c(=O)[nH]c1=O | > 33 | > 33 | > 33 | 0.18 | > 10 | 0.33 | EC50 [8]: > 33 µM
